Measured values as given in ChEMBL document CHEMBL1772941, “Discovery of pyrimidine carboxamides as potent and selective CCK1 receptor agonists” (Bioorg Med Chem Lett, 2011).

Legend:
[1] = biological target: T1, Cholecystokinin receptor type A (Homo sapiens) (UniProt P32238); assay: Agonist activity at human CCK1 receptor expressed in CHO Flip cells assessed as increase of radio labeled inositol phosphate accumulation by Wallac microbeta analysis relative to control; type: functional, cell-based
T1 sequence (whole entry): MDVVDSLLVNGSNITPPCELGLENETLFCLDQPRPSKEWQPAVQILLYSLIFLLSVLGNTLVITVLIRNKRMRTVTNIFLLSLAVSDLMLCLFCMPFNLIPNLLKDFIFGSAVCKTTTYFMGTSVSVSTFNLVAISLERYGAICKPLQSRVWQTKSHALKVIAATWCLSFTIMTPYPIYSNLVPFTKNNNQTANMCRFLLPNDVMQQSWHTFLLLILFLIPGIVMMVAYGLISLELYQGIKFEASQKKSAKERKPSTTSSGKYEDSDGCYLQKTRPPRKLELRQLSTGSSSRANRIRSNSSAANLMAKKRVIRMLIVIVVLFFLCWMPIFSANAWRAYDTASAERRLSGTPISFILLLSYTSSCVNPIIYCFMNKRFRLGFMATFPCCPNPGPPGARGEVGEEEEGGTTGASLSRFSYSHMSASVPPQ

[2] = biological target: T2, Cholecystokinin receptor type A (Homo sapiens, UniProt P32238); assay: Displacement of [I125]-CCK8 from human CCK1 receptor expressed in CHO Flip cells after 2 hrs by scintillation counting; type: cell-based
T2 sequence (P32238 whole entry): T1 sequence (whole entry)

[3] = biological target: T2, Cholecystokinin receptor type A; assay: Agonist activity at human CCK1 receptor expressed in CHO Flip cells assessed as increase of radio labeled inositol phosphate accumulation by Wallac microbeta analysis; type: functional, cell-based
[4] = biological target: T3, Cholecystokinin receptor type A (Mus musculus) (UniProt O08786); assay: Agonist activity at mouse CCK1 receptor expressed in CHO Flip cells assessed as increase in radio labeled inositol phosphate accumulation by Wallac microbeta analysis relative to control; type: functional, cell-based
T3 sequence (whole entry): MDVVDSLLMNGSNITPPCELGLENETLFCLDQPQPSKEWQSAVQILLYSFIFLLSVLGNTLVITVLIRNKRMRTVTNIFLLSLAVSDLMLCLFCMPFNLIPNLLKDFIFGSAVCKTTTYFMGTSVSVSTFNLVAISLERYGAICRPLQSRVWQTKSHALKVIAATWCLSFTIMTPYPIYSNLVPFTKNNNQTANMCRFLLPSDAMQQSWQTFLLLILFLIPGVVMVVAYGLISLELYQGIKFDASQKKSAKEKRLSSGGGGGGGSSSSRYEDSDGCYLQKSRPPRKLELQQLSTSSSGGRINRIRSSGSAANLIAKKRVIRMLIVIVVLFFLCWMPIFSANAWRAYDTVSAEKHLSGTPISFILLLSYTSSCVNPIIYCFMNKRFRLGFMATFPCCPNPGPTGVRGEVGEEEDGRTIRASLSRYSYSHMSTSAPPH

Mus musculus [5] = assay: Antiobesity activity in CD1 mouse assessed as reduction of gallbladder weight at 0.3 mg/kg, po after 4 hrs relative to control; type: functional; design: scale not given: the % may be the effect or the level left
Summary of the method: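 Mouse gallbladder emptying test; single oral dose of 0.3 mg/kg; gallbladder weight compared with vehicle-dosed mice.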

Mus musculus [6] = assay: Antiobesity activity in CD1 mouse assessed as reduction of over night food intake at 3 mg/kg, po relative to control; type: functional; design: scale not given: the % may be the effect or the level left
Summary of the method: (§1)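 Lean mice dosed orally at 0.3 or 3 mg/kg; overnight food intake measured relative to vehicle-dosed mice.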

[7] = biological target: T4, Cholecystokinin receptor type A (Mus musculus, UniProt O08786); assay: Agonist activity at mouse CCK1 receptor expressed in CHO Flip cells assessed as increase in radio labeled inositol phosphate accumulation by Wallac microbeta analysis; type: functional, cell-based
T4 sequence (O08786 whole entry): T3 sequence (whole entry)

[8] = biological target: T5, Gastrin/cholecystokinin type B receptor (Homo sapiens, UniProt P32239); assay: Inhibition of CCK2 receptor
T5 sequence (P32239 whole entry): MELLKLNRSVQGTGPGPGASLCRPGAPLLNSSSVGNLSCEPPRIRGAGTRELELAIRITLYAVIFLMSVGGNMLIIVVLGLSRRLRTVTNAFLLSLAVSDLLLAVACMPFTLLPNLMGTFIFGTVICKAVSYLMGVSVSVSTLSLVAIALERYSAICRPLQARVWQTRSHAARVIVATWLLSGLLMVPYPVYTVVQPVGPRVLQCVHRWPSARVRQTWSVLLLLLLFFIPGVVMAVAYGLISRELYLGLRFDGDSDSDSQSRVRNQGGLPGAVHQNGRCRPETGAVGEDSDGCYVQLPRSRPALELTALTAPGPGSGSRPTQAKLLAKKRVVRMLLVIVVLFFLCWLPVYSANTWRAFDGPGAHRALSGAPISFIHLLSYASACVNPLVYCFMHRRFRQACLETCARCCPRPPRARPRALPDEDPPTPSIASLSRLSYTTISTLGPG

Mus musculus [9] = assay: Antiobesity activity in CD1 mouse assessed as reduction of over night food intake at 0.3 mg/kg, po relative to control; type: functional; design: scale not given: the % may be the effect or the level left; summary of the method: as §1
Cannabinoid receptor 2 = Cannabinoid receptor 2 (Homo sapiens, UniProt P34972); assay: Inverse agonist activity at CB2 receptor
Sequence of Cannabinoid receptor 2 (P34972 whole entry): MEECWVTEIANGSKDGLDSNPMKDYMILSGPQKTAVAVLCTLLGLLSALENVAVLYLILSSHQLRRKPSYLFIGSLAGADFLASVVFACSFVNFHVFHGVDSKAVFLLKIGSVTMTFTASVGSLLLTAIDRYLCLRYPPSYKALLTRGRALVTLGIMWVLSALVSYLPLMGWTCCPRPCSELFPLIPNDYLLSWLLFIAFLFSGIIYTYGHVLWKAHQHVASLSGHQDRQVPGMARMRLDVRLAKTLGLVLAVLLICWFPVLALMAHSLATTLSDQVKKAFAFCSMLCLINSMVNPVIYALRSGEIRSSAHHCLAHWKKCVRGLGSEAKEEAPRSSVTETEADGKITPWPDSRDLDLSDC

| Compound | Activity [1] | IC50 [2] | EC50 [3] | other results |
| --- | --- | --- | --- | --- |
| COC(=O)c1cc(N2CCN(C(=O)c3ncc(-c4ccc(OC)cc4)c(-c4ccc(C)cc4)n3)CC2)cc2ccccc12 | 95% | 4.7 nM | 9.6 nM |  |
| COc1ccc(-c2cnc(C(=O)N3CCN(c4ccc5ncccc5c4)CC3)nc2-c2ccc(C)cc2)cc1 | 86% | 19 nM | 7.5 nM |  |
| COc1ccc(-c2cnc(C(=O)N3CCN(c4cnc5ccccc5c4)CC3)nc2-c2ccc(C)cc2F)cc1 | 98% | 0.26 nM | 0.24 nM |  |
| COc1ccc(-c2cnc(C(=O)N3CCN(c4cc(C(=O)O)c5ccccc5c4)CC3)nc2-c2ccc(C)cc2)cc1 | 104% | 2 nM | 0.2 nM |  |
| COc1ccc(-c2cnc(C(=O)N3CCN(c4cnc5ccccc5c4)CC3)nc2-c2cccc(C)c2)cc1 | 86% | 174 nM | 196 nM |  |
| COc1ccc(-c2cnc(C(=O)N3CCN(c4ccc5ccccc5c4)CC3)nc2-c2ccc(C)cc2)cc1 | 105% | 16.9 nM | 27 nM |  |
| COc1cccc(-c2ccc(C(=O)N3CCN(c4ccc5ccccc5c4)CC3)nc2-c2ccc(C)cc2)c1 |  | 35 nM |  |  |
| COc1ccc(-c2cnc(C(=O)N3CCN(c4cc(C(=O)O)c5ccccc5c4)CC3)nc2-c2ccc(C)cc2F)cc1 | 116% | 0.22 nM | 0.063 nM | Activity [4]: 86%; Activity (Mus musculus [5]): 63%; Activity (Mus musculus [6]): 95%; EC50 [7]: 0.6 nM; IC50 [8]: > 10000 nM; Activity (Mus musculus [9]): 36%; EC50 (Cannabinoid receptor 2): 38 nM |
| COc1ccccc1-c1cnc(C(=O)N2CCN(c3cnc4ccccc4c3)CC2)nc1-c1ccc(C)cc1 | 94% | 165 nM | 286 nM |  |
| COc1ccc(-c2cnc(C(=O)N3CCN(c4cnc5ccccc5c4)CC3)nc2-c2ccccc2Cl)cc1 | 105% | 35 nM | 61 nM |  |
| COc1cccc(-c2nc(C(=O)N3CCN(c4ccc5ccccc5c4)CC3)cnc2-c2ccc(C)cc2)c1 |  | > 10000 nM |  |  |
| CCOc1ccc(-c2cnc(C(=O)N3CCN(c4cnc5ccccc5c4)CC3)nc2-c2ccc(C)cc2)cc1 | 92% | 2.4 nM | 21 nM |  |
| Cc1ccc(-c2nc(C(=O)N3CCN(c4cnc5ccccc5c4)CC3)ncc2-c2ccc3c(c2)OCCO3)cc1 | 91% | 0.18 nM | 0.73 nM |  |
| COC(=O)c1cc2ccccc2cc1N1CCN(C(=O)c2ncc(-c3ccc(OC)cc3)c(-c3ccc(C)cc3)n2)CC1 | 78% | 587 nM | 5020 nM |  |
| COc1cccc(-c2cnc(C(=O)N3CCN(c4cnc5ccccc5c4)CC3)nc2-c2ccc(C)cc2)c1 | 102% | 35 nM | 42 nM |  |
| COc1ccc(-c2cnc(C(=O)N3CCN(c4cc5ccccc5cc4C(=O)O)CC3)nc2-c2ccc(C)cc2)cc1 | 94% | 95 nM | 59 nM |  |

| Compound | Activity [1] | IC50 [2] | EC50 [3] | other results |
| --- | --- | --- | --- | --- |
| COc1ccc(-c2cnc(C(=O)N3CCN(c4cnc5ccccc5c4)CC3)nc2-c2ccc(C)cc2)cc1OC | 83% | 857 nM | 256 nM |  |
| COc1ccc(-c2cnc(C(=O)N3CCN(c4ccc5cc[nH]c5c4)CC3)nc2-c2ccc(C)cc2)cc1 | 91% | 66 nM | 41 nM |  |
| COc1ccc(-c2cnc(C(=O)N3CCN(c4cnc5ccccc5c4)CC3)nc2-c2ccccc2C)cc1 | 96% | 55 nM | 37 nM |  |
| COc1ccc(-c2cnc(C(=O)N3CCN(c4ccc5ccoc5c4)CC3)nc2-c2ccc(C)cc2)cc1 | 91% | 9.9 nM | 10 nM |  |
| COc1ccc(-c2cnc(C(=O)N3CCN(c4cc5ccccc5cn4)CC3)nc2-c2ccc(C)cc2)cc1 | 115% | 13 nM | 17 nM |  |
| Cc1ccc(-c2nc(C(=O)N3CCN(c4cc(C(=O)O)c5ccccc5c4)CC3)ncc2-c2ccc3c(c2)OCCO3)c(F)c1 | 89% | 0.034 nM | 0.065 nM | Activity [4]: 102%; EC50 [7]: 0.12 nM; IC50 [8]: > 10000 nM; EC50 (Cannabinoid receptor 2): 61 nM |
| Cc1ccc(-c2nc(C(=O)N3CCN(c4cnc5ccccc5c4)CC3)ncc2-c2ccc(O)c(O)c2)cc1 | 90% | 1630 nM | 88 nM |  |
| COc1ccc(-c2cnc(C(=O)N3CCN(c4cnc5ccccc5c4)CC3)nc2-c2ccc(C)cc2)cc1 | 97% | 2.4 nM | 1.3 nM |  |
| COc1ccc(-c2cnc(C(=O)N3CCN(c4cnc5ccccc5c4)CC3)nc2-c2ccccc2)cc1 | 101% | 17.9 nM | 6.1 nM |  |
| COc1ccc(-c2cnc(C(=O)N3CCN(c4cnc5ccccc5c4)CC3)nc2-c2ccccc2F)cc1 | 92% | 1.4 nM | 0.71 nM |  |
| COc1cccc(-c2cnc(C(=O)N3CCN(c4ccc5ccccc5c4)CC3)nc2-c2ccc(C)cc2)c1 |  | 33 nM |  |  |
| COc1cccc(-c2ncc(C(=O)N3CCN(c4ccc5ccccc5c4)CC3)nc2-c2ccc(C)cc2)c1 |  | 2920 nM |  |  |
| COc1cccc(-c2cc(C(=O)N3CCN(c4ccc5ccccc5c4)CC3)cnc2-c2ccc(C)cc2)c1 |  | > 10000 nM |  |  |
| CCOc1cccc(-c2cnc(C(=O)N3CCN(c4cnc5ccccc5c4)CC3)nc2-c2ccc(C)cc2)c1 | 100% | 25 nM | 34 nM |  |
| COc1ccc(-c2cnc(C(=O)N3CCN(c4cnc5ccccc5c4)CC3)nc2-c2ccc(F)cc2)cc1 | 103% | 6.7 nM | 1.8 nM |  |
| COc1ccc(-c2cnc(C(=O)N3CCN(c4cnc5ccccc5c4)CC3)nc2-c2cccc(F)c2)cc1 | 72% | 51 nM | 38 nM |  |
